The full list was thinned out, with hits kept by preference.
HCT116 PTEN-null – PTEN-deleted cell growth suppression; HCT116 PTEN-null viability, CellTiter-Glo, 60 h; stronger effect = lower value; viability, % at 10 µM; actives 1.2% (n = 140,000); AID 827;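 active = viability at or below a set limit, 4 SD under the median of all tested compounds, cut at about 3.7% in these data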;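 also: PTEN knockout HCT116 line with beta catenin targeted HCT116 as companion control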
HUVEC inhibit – inhibitors of human endothelial cell proliferation. HUVEC proliferation, CellTiter-Glo luminescence, 72 h; stronger effect = lower value. viability, % at 10 µM (by protocol). actives 1.1% (n = 86,000). AID 648;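 active = viability at or below 30%; inactive = viability above 30%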
Lung fibro prol – blocks proliferation of human lung fibroblasts; actives 1.1% (n = 85,000); AID 719; viability, % at 10 µM; LL 47 human lung fibroblast viability, ATP luminescence; stronger effect = lower value;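 active = viability at or below 50% in the single dose screen; inactive = viability above 50%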;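 also: compound exposure lasted 72 h before the ATP readout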
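Test system: LL 47 human lung fibroblasts / Quantity: 1,150 cells in each well / Medium: IMEM growth medium with 15% fetal bovine serum / Incubation: 72 h compound exposure at 37 °C after overnight plating / Detection: CellTiter-Glo luminescence measuring cellular ATP / Read-out: % viability versus median cells-only luminescence / Benchmarks: cell-only wells, no compound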
H69AR growth 86K – growth inhibitors of human H69AR lung tumor cells; viability, % at 10 µM; actives 6% (n = 85,000); H69AR lung tumor viability, ATP luminescence, 72 h; stronger effect = lower value; AID 598;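 active = viability at or below 40%; inactive = viability above 40%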;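 also: multidrug resistant small cell line overexpressing MRP-1 efflux transporter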
HCT116 bCat-KO – beta-catenin-lacking colon tumor cell growth suppression | HCT116 beta-catenin knockout viability, CellTiter-Glo, 60 h; stronger effect = lower value | viability, % at 10 µM | actives 1.5% (n = 140,000) | AID 818;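 active = viability at or under a set limit, the compound median less 4 SD, cut at about 6% in these data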
Large screens that a line does not name were inactive.

CCOC(=O)Cc1c(C)nc2c(-c3ccc(Cl)cc3)c(C)[nH]n2c1=O	H69AR growth 86K 39
CC(=O)Nc1ccc(S(=O)(=O)N2CCN(c3cc(C)nc4ccccc34)CC2)cc1	none
COc1cc(C(=O)Nc2cccc3cccnc23)cc(OC)c1OC	none
COc1ccccc1N1CCN(CC(=O)Nc2cc(F)ccc2C)CC1	none
Oc1ccc2ccccc2c1N=Nc1ccccn1	HCT116 PTEN-null 2.6, HCT116 bCat-KO 2.4 (no result: HUVEC inhibit, Lung fibro prol, H69AR growth 86K)
Cc1cc(C)n(-c2nc3ccccc3c(=O)n2OCC(=O)N(C)C)n1	none
CN(C)c1ccc(/C=C/C(O)=C2/C(=O)N(C)C3(C)CC2c2ccccc2O3)cc1 (stereo not given)	H69AR growth 86K 21
CC(NC(=O)CSc1nc2sc3c(c2c(=O)n1-c1ccccc1)CCCC3)c1ccccc1 (stereo not given)	H69AR growth 86K 1.9
CCc1ccc(N2CC(C(=O)OCC(=O)Nc3cc(C)on3)CC2=O)cc1 (stereo not given)	H69AR growth 86K 37 (no result: Lung fibro prol)
Clc1ccc(-c2csc(N3CCN(c4ccccc4)CC3)n2)cc1	H69AR growth 86K 40
COCCCNC(=S)NC1CCCCC1	none (no result: HUVEC inhibit, Lung fibro prol, H69AR growth 86K)
Cc1ccc(Cn2c(=S)[nH]c3ccc(N4CCOCC4)cc3c2=O)o1	Lung fibro prol 46, H69AR growth 86K 5.8
O=C(Oc1ccccc1C(=O)Oc1ccccc1)c1ccco1	none
CCOC(=O)C(NS(=O)(=O)c1ccc(Br)cc1)C(C)C (stereo not given)	none (no result: HUVEC inhibit, Lung fibro prol, H69AR growth 86K)
CN1CCN(Cc2nc3ccccc3c(=O)n2Cc2nc(-c3ccc([N+](=O)[O-])cc3)cs2)CC1	HCT116 PTEN-null 0.5, HCT116 bCat-KO 0.8 (no result: HUVEC inhibit, Lung fibro prol, H69AR growth 86K)
Cc1ccc2c(Cl)cc(Cl)c(OCC(=O)NC(=O)NCc3ccco3)c2n1	H69AR growth 86K 30.1
Cc1cc(C)c2ccc(N)nc2c1O	Lung fibro prol 9.4, H69AR growth 86K 14, HCT116 bCat-KO 3.8
Cc1ccc(Cn2ccc(=O)c(OCc3c(Cl)cccc3Cl)c2C)cc1	H69AR growth 86K 25
COc1cc(C(=O)N/N=C(\c2ccccc2)c2ccccn2)cc(OC)c1OC	HCT116 PTEN-null 3.8, HCT116 bCat-KO 4.8 (no result: HUVEC inhibit, Lung fibro prol, H69AR growth 86K)
CCN(Cc1nc2ccccc2c(=O)[nH]1)Cc1nc2cc(OC)c(OC)cc2c(=O)[nH]1	H69AR growth 86K 15
O=C1OCC(CO)(CO)N=C1NNc1ccc(Cl)c(Cl)c1	none (no result: HUVEC inhibit, Lung fibro prol, H69AR growth 86K)
Clc1ccc(-c2csc(N3CCc4ccccc4C3)n2)cc1	none (no result: HUVEC inhibit, Lung fibro prol, H69AR growth 86K)
CC(=O)c1sc(NC(=O)CN2C(=O)CCC2=O)nc1C	none (no result: HCT116 PTEN-null, HCT116 bCat-KO)
COc1ccc(CN(CC2CCCO2)C(=O)CN2C(=O)C(C)Oc3ccc(C)cc32)cc1OC (stereo not given)	H69AR growth 86K 40
O=C(Nc1ccc2oc(-c3ccccc3)nc2c1)c1ccccc1F	none
CCCCN1c2ccccc2N(CCCO)c2cc(C)nnc21	none
O=S(=O)(NCc1cc(-c2ccccc2Cl)no1)c1ccc(Cl)cc1	none (no result: HUVEC inhibit, Lung fibro prol, H69AR growth 86K)
COc1ccc(-c2cc(C(=O)Nc3c(Cl)cc(Cl)cc3Cl)c3ccccc3n2)cc1OC	HCT116 PTEN-null 1.8, HCT116 bCat-KO 2.1 (no result: HUVEC inhibit, Lung fibro prol, H69AR growth 86K)
O=C1CSC(=S)N1c1cccnc1	none
COC(=O)c1cc(OC)c(OC)cc1NC(=O)c1ccccc1	H69AR growth 86K 39
O=C(NC1(C(F)(F)F)C(=O)Nc2c1c(=O)[nH]c(=O)n2-c1ccccc1)c1cccnc1 (stereo not given)	none
CCSc1nnc(NC(=O)NC(CC)(C(F)(F)F)C(F)(F)F)s1	H69AR growth 86K 14
Cc1snc(S(=O)(=O)/C(C#N)=N/Nc2ccc(C(F)(F)F)cc2)c1C#N	none
CCSC1=C(C#N)C2(CCCCC2)C(C#N)=C(N)N1	none
COC(=O)c1c(NC(=O)CN2CCN(c3ccccc3OC)CC2)c2cc(C)ccc2n1C	H69AR growth 86K 29
CC1CCN(S(=O)(=O)c2ccc(Cl)cc2)CC1	none
CCCCS/C(=C(/C#N)C(N)=O)c1cc2c([nH]1)CCCC2	H69AR growth 86K 5.2
COc1ccc(-n2nc(C(=O)Nc3ccc4c(c3)OCO4)c3c4ccccc4n(C)c3c2=O)cc1	none (no result: HCT116 PTEN-null, HCT116 bCat-KO)
COC(=O)NNC(=O)C1CCC(C(=O)NNC(=O)OC)CC1 (stereo not given)	none (no result: HUVEC inhibit, Lung fibro prol, H69AR growth 86K)
CC(=O)N1CCc2cc(S(=O)(=O)N3CCOCC3)ccc21	none
COc1ccc2cc(C)c3nnc(SCC(=O)Nc4nc(-c5ccc(F)cc5)cs4)n3c2c1	HCT116 PTEN-null 2.0, HCT116 bCat-KO 2.7 (no result: HUVEC inhibit, Lung fibro prol, H69AR growth 86K)
Cc1ccc(S(=O)(=O)Cc2ccc(C(=O)N3CCCC3)o2)cc1	none
c1ccc(OCCCc2nc(-c3ccccn3)no2)cc1	none
CC[n+]1cc(-c2ccccc2)nc(N2CCOCC2)n1	HUVEC inhibit 27
CCCCOc1c(Br)cc(/C=N/O)cc1OCC	HUVEC inhibit 21, H69AR growth 86K 2.0
O=S(=O)(CC12C3C4C5C1C2C(Br)(C43)C51OCCO1)c1ccccc1 (stereo not given)	none (no result: HUVEC inhibit, Lung fibro prol, H69AR growth 86K)
COc1ccc(/C(N)=N/OC(=O)c2ccc(C)c([N+](=O)[O-])c2)cc1OC	H69AR growth 86K 24
CC(Sc1nc(N(C)C)nc(N2CCOCC2)n1)C(=O)Nc1ccccc1 (stereo not given)	H69AR growth 86K 31
CCn1cc(C(=O)NCCc2ccccc2)c(=O)c2cc(F)c(N3CCN(C)CC3)cc21	HUVEC inhibit 17
O=C(NNC(=S)NC(=O)c1ccccc1[N+](=O)[O-])c1ccccc1	H69AR growth 86K 25
CCOC(=O)/C=C/S(=O)(=O)c1ccc(NC(C)=O)cc1	Lung fibro prol 14, H69AR growth 86K -0.2
O=C(CN1CCN(S(=O)(=O)c2ccc(F)cc2)CC1)Nc1ccc(Cl)c(C(F)(F)F)c1	H69AR growth 86K 9.0
CN(C1=C(NC(=O)c2ccccc2)C(=O)c2ccccc2C1=O)C1CCS(=O)(=O)C1 (stereo not given)	HCT116 bCat-KO 2.7 (no result: HUVEC inhibit, Lung fibro prol, H69AR growth 86K)
Cn1c(-c2ccc(F)cc2)cnc1SCC(=O)Nc1ccccc1N1CCOCC1	none
CCC[N+](CC#Cc1ccccc1)(CCC)CC(=O)OCC	none (no result: HUVEC inhibit, Lung fibro prol, H69AR growth 86K)
CN(C)c1ccc(NC(=O)Nc2ccc3snnc3c2)cc1	none
C=CCN1C(=O)/C(=C/c2ccc(N(C)C)cc2)S/C1=N\c1nnc(CC)s1	H69AR growth 86K 26
CC1CCCCN1C(=O)CSc1nc(C2CC2)nc2c1cnn2-c1ccccc1 (stereo not given)	none (no result: HUVEC inhibit, Lung fibro prol, H69AR growth 86K)
O=C(Nc1ccc(Cl)cc1)N(Cc1cccnc1)Cc1ccco1	none (no result: HUVEC inhibit, Lung fibro prol, H69AR growth 86K)
COc1ccc(/C=C/C(=O)Nc2ccc(OC)nc2)cc1	none (no result: HUVEC inhibit, Lung fibro prol, H69AR growth 86K)
